Data set [1] concerns the target T1, MCL-1 (Homo sapiens, UniProt Q07820). The experiment in a line: FP. The format is binding. As to conditions: FP MCL-1 Ki.
Data set [2] in a line: Atropoisomer stability in solution. The format is physicochemical.
Data set [3] can be described thus: In vivo PK characteristics. Set-up: species or system mice. As to conditions: mouse, iv, 12.5 mg/kg.
For data set [4], the target named is T1, MCL-1. The experiment in a line: QA. The format is binding. As to conditions: for Ki: QA MCL-1 Ki.
The next data set has as its system cleaved PARP. The experiment in a line: In vivo PD: increase of cleaved PARP in AMO1 xenografted mice. As to conditions: for PARP activation (fold): AMO1 xenografted mice, 16 h after i.v. bolus treatment at 12.5 mg/kg. Summed up:
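Female CB-17 SCID mice (6–7 weeks) were implanted s.c. with 5 × 10⁶ AMO-1 cells in 50:50 medium:Matrigel. At ~200 mm³ tumor volume they were randomized, n = 3 per group. Test compound in 20% HPbCD/25 mM HCl was given as a single 12.5 mg/kg i.v. bolus. Cleaved PARP increase was measured in tumors 16 h later.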

For another data set, the system named is NCI-H929 cells. The experiment in a line: MTT cell viability assay of NCI H929 cell line. The data set is classed as cell-based. In general terms: Tetrazolium dyes change colour on reduction, which living cells bring about.
The test system of data set [5] is human multiple myeloma cell line xenograft (AMO-1). The experiment in a line: AMO-1 efficacy model. As to conditions: QD5, i.v. bolus; for %TGI (day): D14. The data set is classed as in vivo, mice. Summed up:
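Female CB-17 SCID mice (6–7 weeks) received 5 × 10⁶ AMO-1 cells s.c. in the right flank, in 50:50 growth medium:Matrigel. At ~200 mm³ they were randomized, n = 8. Freshly prepared test compound in 20% HPbCD/25 mM HCl was given i.v. daily ×5. Calipers were read 2–3×/week; volume = length × width²/2. TGI was taken at the control group's last day and at maximum; TGD used a 500 mm³ median.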

Setting [6] is: indole analogue versus preceding benzofurane/benzothiophene analogues.

T1 sequence (Q07820 whole entry): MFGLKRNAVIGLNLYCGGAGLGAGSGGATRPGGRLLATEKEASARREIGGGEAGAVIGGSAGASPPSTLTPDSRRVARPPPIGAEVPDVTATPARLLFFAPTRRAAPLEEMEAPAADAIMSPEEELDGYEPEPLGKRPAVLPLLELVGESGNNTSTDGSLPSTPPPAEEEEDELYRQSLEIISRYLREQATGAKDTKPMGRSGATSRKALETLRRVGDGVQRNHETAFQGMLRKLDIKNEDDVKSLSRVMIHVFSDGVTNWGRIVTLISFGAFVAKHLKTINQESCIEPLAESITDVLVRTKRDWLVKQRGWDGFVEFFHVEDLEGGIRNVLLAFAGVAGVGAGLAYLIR

For the compound `CCc1c(-c2cccc(Cl)c2C)c2c(N[C@H](Cc3ccccc3)C(=O)O)ncnc2n1C` (single isomer, unassigned) [Compound 2b, N-[(5Sa)-5-(3-Chloro-2-methylphenyl)-6-ethyl-7-methyl-7H-pyrrolo[2,3-d]pyrimidin-4-yl]-D-phenylalanine], the affinity at MCL-1 [1], expressed as Ki, was 8700 nM. In addition, the atropoisomer stability entry in data set [2] is listed as “stable under the testing conditions”.

`Cc1c(Cl)cccc1-c1c2n(c3ncnc(N[C@H](Cc4ccccc4)C(=O)O)c13)CCC2` [Compound 11, N-[5-(3-Chloro-2-methylphenyl)-7,8-dihydro-6H-pyrimido[5,4-b]pyrrolizin-4-yl]-D-phenylalanine]: the atropoisomer stability result in data set [2] is given as “facile interconversion of the atropoisomers in solution”.

`COc1ccccc1-c1nccc(COc2ccccc2C[C@@H](Oc2ncnc3sc(-c4ccc(F)cc4)c(-c4ccc(OCCN5CCN(C)CC5)c(Cl)c4C)c23)C(=O)O)n1` [Compound 16a, (2R)-2-{[(5Sa)-5-{3-Chloro-2-methyl-4-[2-(4-methylpiperazin-1-yl)ethoxy]phenyl}-6-(4-fluorophenyl)thieno[2,3-d]pyrimidin-4-yl]oxy}-3-(2-{[2-(2-methoxyphenyl)pyrimidin-4-yl]methoxy}phenyl)propanoic Acid]: in data set [3], the AUC is 34000 ng·h/mL and the clearance was found to be 6 mL/min/kg.

In the case of `COc1ccccc1-c1nccc(COc2ccccc2C[C@@H](Oc2ccnc3sc(-c4ccc(F)cc4)c(-c4ccc(OCCN5CCN(C)CC5)c(Cl)c4C)c23)C(=O)O)n1` [Compound 17, (2R)-2-{[(3Sa)-3-{3-Chloro-2-methyl-4-[2-(4-methylpiperazin-1-yl)ethoxy]phenyl}-2-(4-fluorophenyl)thieno[2,3-b]pyridin-4-yl]oxy}-3-(2-{[2-(2-methoxyphenyl)pyrimidin-4-yl]methoxy}phenyl)propanoic Acid], the Ki on MCL-1 [4] is 0.1 nM. Besides, the “PARP activation (fold)” value in the data set with cleaved PARP amounted to 12 fold.

The compound `COc1ccccc1-c1nccc(COc2ccccc2C[C@@H](Nc2nccc3sc(-c4ccc(F)cc4)c(-c4ccc(OCCN5CCN(C)CC5)c(Cl)c4C)c23)C(=O)O)n1` [Compound 19, N-[3-{3-Chloro-2-methyl-4-[2-(4-methylpiperazin-1-yl)ethoxy]phenyl}-2-(4-fluorophenyl)thieno[3,2-c]pyridin-4-yl]-2-{[2-(2-methoxyphenyl)pyrimidin-4-yl]methoxy}-D-phenylalanine] came in with an inhibitory constant (Ki) at MCL-1 [4] of 1.2 nM. Moreover, the drop in affinity at MCL-1 [4] (compared to 16b) is given as 2–4 fold. Moreover, in the data set with NCI-H929 cells (compared to 16b), the “drop in cellular activity” value was 2–4 fold.

At MCL-1 [4], `COc1ccccc1-c1nccc(COc2ccccc2C[C@@H](Oc2cccc3sc(-c4ccc(F)cc4)c(-c4ccc(OCCN5CCN(C)CC5)c(Cl)c4C)c23)C(=O)O)n1` [Compound 20, (2R)-2-{[(3Sa)-3-{3-Chloro-2-methyl-4-[2-(4-methylpiperazin-1-yl)ethoxy]phenyl}-2-(4-fluorophenyl)-1-benzothiophen-4-yl]oxy}-3-(2-{[2-(2-methoxyphenyl)pyrimidin-4-yl]methoxy}phenyl)propanoic Acid] displayed an inhibition constant (Ki) of 1.8 nM. Further, the “PARP activation (fold)” value in the data set with cleaved PARP stood at 156 fold.

Regarding `COc1ccccc1-c1nccc(COc2ccccc2C[C@@H](Oc2cccc3c2c(-c2ccc(OCCN4CCN(C)CC4)c(Cl)c2C)c(-c2ccc(F)cc2)n3C)C(=O)O)n1` [Compound 22, (2R)-2-{[(3Sa)-3-{3-Chloro-2-methyl-4-[2-(4-methylpiperazin-1-yl)ethoxy]phenyl}-2-(4-fluorophenyl)-1-methyl-1H-indol-4-yl]oxy}-3-(2-{[2-(2-methoxyphenyl)pyrimidin-4-yl]methoxy}phenyl)propanoic Acid], the affinity on MCL-1 [4], expressed as Ki, was 2.3 nM. The “drop of on-target affinity” value on MCL-1 [4] (setting [6]) is reported as “ca. 2 fold”. The “drop of cellular activity” value with NCI-H929 cells (setting [6]) was “ca. 2 fold”.

On MCL-1 [4], `COc1ccccc1-c1nccc(COc2ccccc2C[C@@H](Oc2ncnc3c2c(-c2ccc(OCCN4CCN(C)CC4)c(Cl)c2C)c(-c2ccc(F)cc2)n3C)C(=O)O)n1` [Compound 23, (2R)-2-[(5Sa)-5-[3-Chloro-2-methyl-4-[2-(4-methylpiperazin-1-yl)ethoxy]phenyl]-6-(4-fluorophenyl)-7-methyl-pyrrolo[2,3-d]pyrimidin-4-yl]oxy-3-[2-[[2-(2-methoxyphenyl)pyrimidin-4-yl]methoxy]phenyl]propanoic Acid] registered a Ki of 0.64 nM. Further, on MCL-1 [4] (compared to 16a, affinity and activity), the fold less active entry is reported as “about 20 fold”. Also, the “PARP activation (fold)” value with cleaved PARP is listed as 5 fold. Besides, the atropoisomer stability entry in data set [2] is on record as “rapid isomerization”.

Take `COc1ccccc1-c1nccc(COc2ccccc2C[C@@H](Oc2ncnc3oc(-c4ccc(F)cc4)c(-c4ccc(OCCN5CCN(C)CC5)c(Cl)c4C)c23)C(=O)O)n1` [Compound 24, (2R)-2-{[5-{3-Chloro-2-methyl-4-[2-(4-methylpiperazin-1-yl)ethoxy]phenyl}-6-(4-fluorophenyl)furo[2,3-d]pyrimidin-4-yl]oxy}-3-(2-{[2-(2-methoxyphenyl)pyrimidin-4-yl]methoxy}phenyl)propanoic Acid]: the inhibition constant Ki on MCL-1 [4] worked out at 0.036 nM. In the data set on NCI-H929 cells (than 16a), the “cellular activity, fold less” value stood at 10 fold. Moreover, in the data set with cleaved PARP, the “PARP activation (fold)” value is recorded as 129 fold. Further, the “time to reach 500 mm^3 (median of the group)” value in data set [5] (6.25 mpk) turned out to be 28; in data set [5] (12.5 mpk), 37. Besides, the “%TGI (day)” value in data set [5] (6.25 mpk) is recorded as 103.5 (D14) %; in data set [5] (12.5 mpk), 107.7 (D14) %. Further, the “%TGI max (day)” value in data set [5] (6.25 mpk, d7) is listed as 122.7 (d7) %; in data set [5] (12.5 mpk, d2), 184.8 (d2) %. The exposure (AUC) in data set [3] was 56000 ng·h/mL. In addition, in data set [3], the clearance was 2.5 mL/min/kg. For the same compound, the atropoisomer stability entry in data set [2] is “equilibrate rapidly in solution to give a 1:1 mixture”.

`COc1ccccc1-c1nccc(COc2ccccc2C[C@@H](Nc2ncnc3oc(-c4ccc(F)cc4)c(-c4ccc(OCCN5CCN(C)CC5)c(Cl)c4C)c23)C(=O)O)n1` [Compound 25, N-[(5Sa)-5-{3-Chloro-2-methyl-4-[2-(4-methylpiperazin-1-yl)ethoxy]phenyl}-6-(4-fluorophenyl)furo[2,3-d]pyrimidin-4-yl]-2-{[2-(2-methoxyphenyl)pyrimidin-4-yl]methoxy}-D-phenylalanine] gave a Ki on MCL-1 [4] of 0.61 nM. The “PARP activation (fold)” value in the data set on cleaved PARP is given as 60 fold. Besides, the “PARP activation, fold less” value with cleaved PARP (than for the hydroxy acid analogue) is recorded as “about 2 fold”. In addition, in data set [2], the atropoisomer stability entry is “stable in solution”.

Turning to `COc1ccccc1-c1nccc(COc2ccccc2C[C@@H](Oc2nccc3nc(-c4ccc(F)cc4)c(-c4ccc(OCCN5CCN(C)CC5)c(Cl)c4C)n23)C(=O)O)n1` [Compound 26, (2R)-2-{[(3Ra)-3-{3-Chloro-2-methyl-4-[2-(4-methylpiperazin-1-yl)ethoxy]phenyl}-2-(4-fluorophenyl)imidazo[1,2-c]pyrimidin-5-yl]oxy}-3-(2-{[2-(2-methoxyphenyl)pyrimidin-4-yl]methoxy}phenyl)propanoic Acid], the Ki on MCL-1 [4] is 8.2 nM. At MCL-1 [4] (compared to 16a), the drop in affinity is on record as 200 fold. Also, the “drop in cellular activity” value in the data set on NCI-H929 cells (compared to 16a) stood at 200 fold.

The term Ki denotes a measure of affinity in units of concentration, obtained from inhibition or displacement. Read a low Ki as tighter binding. A word on the AUC: it is the area under the concentration-time curve, a measure of exposure. What is called clearance is the rate of elimination divided by the concentration. The low end stands for inefficient removal, the high end for efficient removal.

The values above are taken from publication PMC8412899 (ACS Omega, 2021).
